This is a sample that favours compounds with a hit; in the whole collection about 2.3% have one here.
TRPC6 inh: inhibitors of mouse TRPC6 channel | HEK293-TRPC6, membrane potential dye, ACh-evoked depolarization; hits give low values | B-score at 10 µM | Q61143 | 310,000 compounds, 1.1% hits | AID 2553;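 active = B-score under library mean minus 3 SD, initial fluorescence not abnormally high, positive integrated signal ratio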;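 note: B-score derived from integrated fluorescence ratio over the kinetic read; more negative B-score means stronger inhibition of depolarization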
TRPC6 act: activators of mouse TRPC6 channel | B-score at 10 µM | Q61143 | 310,000 compounds, 0.13% hits | HEK293-TRPC6 membrane potential dye fluorescence; hits give high values;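 active = B-score of the integrated fluorescence ratio above library mean plus 3 SD, and starting fluorescence ratio within library mean plus 5 SD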;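 note: higher score means more depolarization so channel activation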
TRPC4 block: TRPC4 (mouse) channel inhibition | Q9QUQ5 | 300,000 compounds, 0.39% hits | B-score at 10 µM | HEK293 TRPC4beta/mu-opioid, DAMGO-evoked Fluo4 calcium flux; hits give low values;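 active = B-score over 3 SD under the library average, no early fluorescence shift, positive overall ratio signal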
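Signal: kinetic Fluo4 fluorescence imaging of calcium influx. Material: stable TRPC4beta/mu-opioid receptor HEK293 cells. Probe or stimulus: DAMGO in two steps, submaximal then maximal.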
TRPC4 PAM: TRPC4 (mouse) allosteric potentiation | Q9QUQ5 | HEK293 TRPC4beta/mu-opioid, DAMGO EC20, Fluo-4 Ca2+ flux; hits give high values | B-score at 10 µM | 310,000 compounds, 0.42% hits;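 active = B-score of calcium response area above 5 SD of library B-scores, with initial fluorescence ratio within 5 SD of library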
TRPC4 agonist: activators of mouse TRPC4 channel | 310,000 compounds, 0.49% hits | HEK293 TRPC4beta/mu-opioid, Fluo4 calcium fluorescence; hits give high values | B-score at 10 µM | Q9QUQ5;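 active = B-score above 5 SD of library B-scores, and initial fluorescence ratio not above library mean plus 5 SD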;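 note: positive B-score marks a calcium rise read as TRPC4 activation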
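Test system: HEK293 cells stably co-expressing mouse TRPC4beta and mu-opioid receptor | Schedule: Fluo4 dye loading 45 min at room temperature, 110 s recording | Measured by: Kinetic Fluo4 calcium fluorescence, 5 s baseline at 1 Hz | Evaluation: B score of integrated ratio | Controls: Buffer (low) and maximal DAMGO (high)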
Of the large screens only hits and unclear results are named; the others gave an inactive call.

CCOC(CCNC(=O)c1cc2c(=O)[nH]c3ccccc3c2s1)OCC	none
O=C(O)CCC(=O)N1CC=C(c2ccccc2)CC1	none
Cc1ccc(-c2nc(C=Nc3cccc(C)c3)c(O)o2)cc1	none
CCCC(=O)NC(c1ccccc1)c1ccc2cccnc2c1O (stereo unspecified)	TRPC6 inh -5.82
Cc1ccc(NC(=O)CN2C(=O)NC3(CCc4ccccc43)C2=O)cc1Cl (stereo unspecified)	none
CCC1CCCCN1S(=O)(=O)c1ccc(C(=O)Nc2nnc(-c3ccccc3Cl)o2)cc1 (stereo unspecified)	TRPC4 agonist 65
CCOC(=O)c1c(NC(=O)COC(=O)Cn2cnc3c2c(=O)n(C)c(=O)n3C)sc(C)c1CC	TRPC4 block -7
CCOC(=O)C1(Cc2ccccc2)CCN(CC2CC=CCC2)CC1 (stereo unspecified)	TRPC4 block -6
CCOC(=O)C1C(=O)C=C(c2ccc(C)cc2)CC1c1cccc([N+](=O)[O-])c1 (stereo unspecified)	TRPC4 PAM 24
COc1ccc(C(=O)NNC(=S)NC(=O)c2cccs2)cc1	TRPC4 agonist 85
CC(C)(C)c1ccc(/C=N/NC(=O)Cc2c[nH]c3ccccc23)cc1	none
O=C(CSc1nnc(NC(=O)c2ccccc2)s1)NCc1ccco1	none
CN1C2CCC1CC(OC(=O)c1c[nH]c3ccccc13)C2 (stereo unspecified)	none
CCN(CC)CCNC(=O)c1ccc(NC(=O)C2CCN(S(=O)(=O)c3ccc4c(c3)OCCO4)CC2)cc1	none
COc1ccc(N2C(=O)C3CCCN3C2c2cc(OC)c(OC)c(OC)c2)cc1 (stereo unspecified)	none
O=C(Cc1ccc(Cl)cc1)NNC(=S)NC(=O)c1cccs1	TRPC4 agonist 107
O=C(CSc1nnc(NC(=O)c2ccc3c(c2)OCO3)s1)NCc1ccco1	TRPC4 PAM 11
COc1ccccc1C(=O)NNC(=S)NC(=O)c1sc2ccccc2c1Cl	TRPC4 block -8, TRPC4 agonist 48
COC(=O)c1ccc(S(=O)(=O)N2CCN(C)CC2)n1C	none
Cc1ccc(C)c(CS(=O)(=O)c2cn(CC(=O)N3CCC(C)CC3)c3ccccc23)c1	none
O=C(c1cc2c(ccc3ccccc32)o1)N1CCN(c2ncc(C(F)(F)F)cc2Cl)CC1	TRPC4 agonist 80
COc1cccc(CN2CCNC(=O)C2CC(=O)NCCc2ccccn2)c1 (stereo unspecified)	TRPC4 agonist 54
COc1cccc(-c2nc(SCC(=O)Nc3nc(-c4ccccc4)c(C)s3)[nH]c(=O)c2C#N)c1	none
CCCCOc1ccc(Nc2cc(Cl)ccc2C(=O)O)cn1	TRPC4 block -7
CC(C)(C)c1cc(CCC(=O)NNC(=S)NC(=O)c2ccccc2)cc(C(C)(C)C)c1O	TRPC4 agonist 211
COc1ccc(-c2csc(N(CCCN(C)C)C(=O)c3ccc(Br)cc3)n2)cc1	none
Cc1cc(OCC(=O)NC(C)C)cc(C)c1Br	none
CCOC(=O)Nc1ccc2c(c1)N(C(=O)OC)c1ccccc1CC2	none
O=C(O)c1cccc(-c2ccc(/C=N/Nc3ccc([N+](=O)[O-])cc3)o2)c1	none
Cc1csc(NC(=O)c2sc3nc(-c4cccs4)ccc3c2N)n1	TRPC4 PAM 10, TRPC4 agonist 47
CNC[C@@H](Cc1ccccc1)NC[C@@H](CC1CCCCC1)NCCCc1ccccc1	TRPC4 agonist 77
O=C(CCCSc1nc2ccccc2[nH]1)NC(c1ccccc1)c1ccccc1	none
O=C(CCCSc1nc2ccccc2[nH]1)NCc1ccccc1Cl	TRPC4 block -8
OCCNc1nc2ccccc2n1CCN1CCCCC1	TRPC4 block -6
O=C(Nc1ccc(F)cc1)N1CCN2C(=O)c3ccccc3C12c1ccccc1 (stereo unspecified)	TRPC4 block -6
Cc1cccc2c1Sc1ccccc1CC2=O	none
CCOC(=O)Cc1csc(NC(=O)NC2(C(F)(F)F)Oc3cc(Cl)c(Cl)cc3O2)n1	TRPC4 block -7
O=C(CCc1ccccc1)NNC(=S)NC(=O)c1ccccc1	TRPC4 agonist 150
CCOC(=O)C1(CCOc2ccccc2)CCN(Cc2cccc3c2OCO3)CC1	TRPC4 block -7
CCNC(=O)NC1c2ccccc2CSc2ccccc21 (stereo unspecified)	none
CCCOc1cccc(C(=O)NCCNC(=O)c2ccco2)c1	TRPC4 block -6
Cc1ccc(-c2csc(NC(=O)C3CC=CCC3C(=O)O)c2C(=O)OC(C)C)cc1 (stereo unspecified)	TRPC4 block -5
COc1nc(N2CCCCCC2)nc(N2CCCCCC2)n1	none
COc1ccc(-c2nn(-c3ccccc3C)cc2CNCCc2cnc[nH]2)cc1F	none
CCOc1ccc(NC(=O)CCN2CCN(S(=O)(=O)c3ccc(F)cc3)CC2)cc1	none
Cc1ccc(CNC(=O)C(=O)NCC2OCCCN2S(=O)(=O)c2cccs2)cc1 (stereo unspecified)	none
Nc1ncc([N+](=O)[O-])c(N2CCCCCC2)n1	none
Cc1ccc2nc(N(CCCN(C)C)C(=O)c3cc(-c4cccs4)nc4ccccc34)sc2c1	none
COc1cccc(OCc2cc(C(=O)N3CCN(C)C(c4ccccc4)C3)no2)c1 (stereo unspecified)	TRPC4 PAM 15
CCOC(=O)C1(CCOC)CCN(C(=O)Cc2ccc3ccccc3c2)CC1	none
CN1C2C=C(N(CCc3c[nH]c4ccccc34)C(=O)c3ccc(Cl)cc3)CC1CC2 (stereo unspecified)	TRPC4 block -6, TRPC4 agonist 88
O=C(NCCc1ccccn1)C(F)(F)C(F)(F)C(F)(F)C(F)(F)C(F)(F)C(F)F	TRPC4 agonist 128
CCCSc1cc(N)cc([N+](=O)[O-])c1	TRPC4 block -5
OCCCCNCc1cc(Br)ccc1OCc1ccccc1F	TRPC4 block -7
COCCN(CCOC)C(=O)c1cc2sc3ccccc3c2s1	TRPC4 PAM 13
Brc1ccc(/C=N/Nc2ccc3ccccc3n2)cc1	none
Cc1cc(NC(=O)CSc2ccccn2)cc(NC(=O)CSc2ccccn2)c1	none
COc1cccc(Cn2c(Oc3cccc(C)c3)nc3c2c(=O)n(C)c(=O)n3C)c1	none
CCOc1ccccc1N(C(=O)c1snc(C(N)=O)c1N)C(C(=O)NCc1ccccc1)c1ccc(O)cc1 (stereo unspecified)	TRPC4 block -9
N=c1c2c(-c3ccccc3)c(-c3ccccc3)n(Cc3ccco3)c2ncn1Cc1ccco1	TRPC4 agonist 46
COc1ccc(/C=C(\C#N)C(=O)N2CCOCC2)cc1Br	TRPC4 PAM 14
COc1ccc(NC(=O)N2CCC(n3nnc4cc(C)ccc43)CC2)cc1	none
COc1cc(/C=C(\C#N)c2nc3c(s2)CCCC3)ccc1O	TRPC6 act 93, TRPC4 agonist 91
COc1ccc(/C=N/Nc2nc(N3CCCC3)nc(N3CCCC3)n2)cc1	none
COc1ccc(N2C(=O)C3CCCN3C2c2ccc(C)o2)cc1Cl (stereo unspecified)	none
